We go through 48 sequences from the EternaBench riboswitch data.

The test system of this data set is MS2 coat protein. The experiment in a line: apparent Kd, MS2 coat protein; higher = weaker binding; RNA-MaP array; FMN 200 µM where present. Put shortly: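 Stalled E. coli RNA polymerase produced the designs on Illumina sequencing-chip clusters. SNAP-549-labelled MS2 coat protein was added from 0.7 or 1.5 nM, doubling to 3 µM, without and then with constant ligand, in 100 mM Tris-HCl pH 7.5, 80 mM KCl, 4 mM MgCl2, BSA, DTT, yeast tRNA and Tween-20. The apparent Kd is the median of filtered per-cluster fits of green signal normalised to red-channel RNA signal and control-cluster median Fmax.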

[1] abbreviates: designed as: OFF switch for flavin mononucleotide, no ligand.
The mark [2] stands for this setting: ligand present: flavin mononucleotide, designed as: OFF switch for flavin mononucleotide.
The mark [3] stands for this setting: designed as: ON switch for flavin mononucleotide, no ligand.
Setting [4] is: ligand present: flavin mononucleotide, designed as: ON switch for flavin mononucleotide.

Take “GGGUAGUGAGGAUAUCGUUGUUAGGAGGAGAAGGUAGGAGGCGAGAAGGCACAUGAGGAUCACCCAUGUAUGAG”: the “apparent Kd” value is 31 nM under setting [1] and 28.1 nM under setting [2].
Consider “CGAGACCUCACAGGAUAUGCUGGACUUUGUCCAGCAGAAGGGUGAAAACAUGAGGAUCACCCAUGUAUGGUCUCCAAAUUUAAC”, for which the “apparent Kd” value reads like this: under setting [3], 175 nM; under setting [4], 12.9 nM.
Turning to “AUAUGGGCUAACAUGAGGAUCACCCAUGUGUUAUACUUAAUAUAGGAUAUGUUUAUACUUUUUGGGCAGAAGGAUGGCCCAUAU”, the “apparent Kd” value runs as follows: under setting [3], 67.9 nM; under setting [4], 68.7 nM.
Consider “GCUAUCGAUGUAGGAUAUGCUAGGGAAACCCUGGCAGAAGGACAUGAGGAUCACCCAUGUCAAUGAGUGAAGAGAAGAGAUGGC”, for which the “apparent Kd” value amounted to 43.3 nM under setting [1] and 127 nM under setting [2].
For “GCCAUCGCAUGAGGAUAUGGCACCGUUUCGGUGCCAGAAGGCAUGUCUUAAGACAUGAGGAUCACCCAUGUAGUUAAGAUGGCA”, the “apparent Kd” value under setting [3] amounted to 860 nM and the “apparent Kd” value under setting [4] is 56.9 nM.
Take “GGAUAGGACAGAGGAUAUACGUGCUAUAGAUACUAGCAAAAUUUCCUCACAUGAGGAUCACCCAUGUAGAAGGCUGUCCUAUCG”: the “apparent Kd” value runs as follows: under setting [1], 16.8 nM; under setting [2], 354 nM.
For “CCCGGCGUGUCGCUACGCCGAGAGCAGGAUAUUCCGCCGUGAUCUACAUGAGGAUCACCCAUGUGGAAGAAGGGCUACACAAAA”, the “apparent Kd” value by setting is: under setting [1], 14.2 nM; under setting [2], 122 nM.
In the same order, the values of “AAGUCGACGGUGAGGAUAUCGGUUGAACGACAGAUCGAGAAGGCACAUGAGGAUCACCCAUGUGGGUAACGUCG” are 19.3 nM and 31.8 nM.
In the same order, the values of “AGGACAAGGCAGAAGGGACAUGAGGAUCACCCAUGUACCGUGGUUCAGCAGUCAGGAUAUGCCAUAUGUAAACAUAUCGUAAGA” are 12.1 nM and 108 nM.
Taken in the same sequence, the figures for “AAGUACCGGUGAGGAUAUUUUUAAUAGAACUUUAUGAUAUACAUGAGGAUCACCCAUGUUACUUUAAAGAAGGCAUCGGAUUAA” were 18 nM and 14.8 nM.
With “GUGGUCAGACAUGAGGAUCACCCAUGUGGAAUAAAUAAGGAGAAGGAUAUUGAAUAUAGGAUAUACAAGAAGGUCUGGUUGGUG”, the “apparent Kd” value is, setting by setting: under setting [3], 84.9 nM; under setting [4], 87 nM.
As for “AAAGCAACAUGAGGAUCACCCAUGUAGGAUAUCGCUAUUGUAAUCAUGAAACAUGAUUACAAUAGCGAGAAGGACAUAUGCUAA”, the “apparent Kd” value is, setting by setting: under setting [1], 9.26 nM; under setting [2], 10.8 nM.
As to “UGUGUUAUCGGAGGAUAUCGAUAUCAAACAUGAGGAUCACCCAUGUUGAGGAUCACCCAUGUCCACGAGAAGGCCGGCGUAGUG”, the “apparent Kd” value is, setting by setting: under setting [3], 18.1 nM; under setting [4], 18.3 nM.
Taken in the same sequence, the figures for “AAAAAACAUGAGGAUCACCCAUGUAAUAAAACGUCAGGAUAUUGAUUUUAUUAUUUAUUGCGAGAAGGGACAAAAA” were 37.1 nM and 24.4 nM.
“AAUUUGGUCGUAGGAUAUCGGAAGCGGUGCGAACGAGAAGGGCGACAUGAGGAUCACCCAUGUAGCCACGAAGGCGAUCCUUGG”: the “apparent Kd” value runs as follows: under setting [1], 9.75 nM; under setting [2], 16.3 nM.
In the same order, the values of “CAGGUCUGAGGAUAUCCAUCUUCAUACAUGAGGAUCACCCAUGUUUCCCUCUGGGUUUUCGGAGAAGGCAGUUUUU” are 358 nM and 293 nM.
As to “ACAUGAUAUGUAGGAUAUCACAUUAAUUGAUUAAUAUUUGAAUAUAGGAUUUGAGAAGGACAUUUACAUGAGGAUCACCCAUGU”, the “apparent Kd” value was found to be 20.1 nM under setting [1] and 14.4 nM under setting [2].
Taken in the same sequence, the figures for “GGCGUGUGAGGAUAUCUGAUGUCUAACUUCGGUUAGACAUCAGAGAAGGCACAUGAGGAUCACCCAUGUCCGCC” were 67.5 nM and 61.9 nM.
Taken in the same sequence, the figures for “UUGUUCUGAGGAUAUACAUGAGGAUCACCCAUGUGUUUCUGCUAGGAGACUAGCGAAUGUAGAAGGCUGUUCUC” were 19.4 nM and 19.9 nM.
Consider “AAGUAGAUCCGAGGAUAUACAAAGUGGAAUCGCUACAUGAGGAUCACCCAUGUAGAAGGCGGAUCUACAGGUACUAAAGUACCA”, for which the “apparent Kd” value is, setting by setting: under setting [1], 8.01 nM; under setting [2], 68.3 nM.
In the same order, the values of “CUUCAGUCAGGAUAUCUGCACGCUGGUGAGACCGGACGGAAGGAGAAGGGACAUGAGGAUCACCCAUGUAAAGC” are 14 nM and 17.5 nM.
Take “CAUACAGUAGUUAGGAUAUUGCAACGUACACGGAACGAGAAGGGACAUGAGGAUCACCCAUGUAGAUUGUAAAG”: the “apparent Kd” value by setting is: under setting [1], 21.8 nM; under setting [2], 21.1 nM.
As for “CGGCGCUGUCGAGAGGAUAUGCGGUGACGGACAUGAGGAUCACCCAUGUUAGCGAUAGCGUUACGGUAGAAGGCUCUACAGUCGC”, the “apparent Kd” value is 76.8 nM under setting [3] and 15.4 nM under setting [4].
In the same order, the values of “CUGUGGGCCAUAGGAUAUGCGCAGAAUUAGCAAGCAGAAGGGUGGAUCGUACAAUAAUAACUACAUGAGGAUCACCCAUGUGCU” are 360 nM and 39.6 nM.
“AUGCUAGUGUGAGGAUAUUAUUGACAUGAGGAUCACCCAUGUGUGAGUCCAACAUGAGCUACAGUUAAGAAGGUACAUUAGCAU”: the “apparent Kd” value reads like this: under setting [1], 45.5 nM; under setting [2], 38.1 nM.
Taken in the same sequence, the figures for “GGGAUUAAGGCAGGAUAUCCGGGUUGGCCUCGACAUGAGGAUCACCCAUGUGGAGAAGGGCCGAUUGCCCGUAGGGUGAUCAAG” were 274 nM and 108 nM.
With “ACCUAGCCCAGGCCCACGGCAUCACAGGAUAUGCCGAUAACAUGAGGAUCACCCAUGUCAACUCCGCAGAAGGGUGAUAUCGUG”, the “apparent Kd” value under setting [3] worked out at 89.2 nM and the “apparent Kd” value under setting [4] is 13.5 nM.
Consider “UCGGCGCGAGGAUAUACGUUUGCUUUUUGGGAUCGUUGCGUACAUGAGGAUCACCCAUGUAGAAGGCGCGCCGC”, for which the “apparent Kd” value by setting is: under setting [1], 17.6 nM; under setting [2], 73.8 nM.
Consider “CUCGAGUUAGGAUAUUGAACGUAACAAGCGGGAACUCCCGCCAAGAAGGAACAUGAGGAUCACCCAUGUGAAAC”, for which the “apparent Kd” value by setting is: under setting [1], 21 nM; under setting [2], 21.3 nM.
Regarding “GCACAUUUGUAAGGAUAUACUACAUGAGGAUCACCCAUGUGCAUGGAGAUUGUAGAAGGUACAGCAAUAUUGAUUAACGUUAUA”, the “apparent Kd” value under setting [3] was 134 nM and the “apparent Kd” value under setting [4] was determined as 77.2 nM.
In the case of “AGCUAGUCAGGAUAUACGAACAUGUCGAAAGACGUGAGGGAACAUGAGGAUCACCCAUGUAGAAGGGACUAGCA”, the “apparent Kd” value amounted to 30.6 nM under setting [1] and 36.2 nM under setting [2].
Taken in the same sequence, the figures for “GUCAGCUCGUGAGGAUAUACAACCCUGCUUCGGCAGUGUAUUAAGAUCACAUGAGGAUCACCCAUGUAGAAGGCACGAGCUGAU” were 10.3 nM and 146 nM.
Take “GUACUCAUGUAAGGAUAUGCAGCCGUUUCGGCUGCAGAAGGUACUAUAAUACAUGAGGAUCACCCAUGUCUCUCGCAUUGCGAG”: the “apparent Kd” value runs as follows: under setting [3], 465 nM; under setting [4], 98.4 nM.
For the sequence “GAUUUCUAAGGAUAUACUGAUGUUCCUAAGUCUAGCGGCUCACAUGAGGAUCACCCAUGUAGAAGGUGGAGGUU”, the “apparent Kd” value is, setting by setting: under setting [1], 27.8 nM; under setting [2], 30.1 nM.
In the case of “UUUUACUUAGGAUAUACAUUUUUUUAUUUAUUUAUAAUAUUACAUGAGGAUCACCCAUGUAGAAGGGAGAUUUU”, the “apparent Kd” value by setting is: under setting [1], 77 nM; under setting [2], 63.4 nM.
As to “CGGGCCGUCUACAUGAGGAUCACCCAUGUGACGGAAGUAACACAGGAUAUCCUCUAAUUGUAGACGGAGAAGGGUGGCCCGAAU”, the “apparent Kd” value runs as follows: under setting [3], 28.9 nM; under setting [4], 159 nM.
For “ACAUGCUGCCGGCAGGAUAUCGCUUGGCGGACAUGAGGAUCACCCAUGUGAGAAAGUCGCGCGCGCGAGAAGGGCCAUGGUAUCAG”, the “apparent Kd” value under setting [3] was 98.2 nM and the “apparent Kd” value under setting [4] is 80 nM.
With “AAGUAGACGGUGAGGAUAUAGGUCGAACGACCGAUCUAGAAGGCACAUGAGGAUCACCCAUGUGGGUAACGUCG”, the “apparent Kd” value was determined as 17.9 nM under setting [1] and 19.6 nM under setting [2].
Take “UCCAAGCUAGGAUAUACCCAGGGUUUGUUCUCUAACAAAACACAUGAGGAUCACCCAUGUAGAAGGAGCCGGGA”: the “apparent Kd” value by setting is: under setting [1], 58.1 nM; under setting [2], 62.9 nM.
For “AGUAUGAGAGGAUAUACUAAUAAACAUGGAAACAUGAAGGGACAUGAGGAUCACCCAUGUAGAAGGCUCGUACA”, the “apparent Kd” value reads like this: under setting [1], 55.6 nM; under setting [2], 177 nM.
With “GAUUGUUUUUAGAAGGUGCCGGCGAGAGCCGCAACAUGAGGAUCACCCAUGUGUCGGUGACGACGCAAGGAUAUGGAGGUGGUU”, the “apparent Kd” value is 217 nM under setting [3] and 108 nM under setting [4].
Taken in the same sequence, the figures for “GACUGAUUGUAGAAGGUACUUGAAAAUAUUUAAUAACUCAUGUGACAUGAGGAUCACCCAUGUAGUAAGGAUAUACAUAUCACA” were 198 nM and 91 nM.
In the case of “UUAGUCAUGUAAGGAUAUCCGAUGCGAAGCGUUGGAGAAGGUACAUGAGGAUCACCCAUGUUCUGCGUCUGAGUACAGAUGCUA”, the “apparent Kd” value reads like this: under setting [1], 494 nM; under setting [2], 174 nM.
Consider “GUCCUACAUGAGGAUCACCCAUGUGAGGAUAUGGAUUCGCUGGCCGUAGCCAGUGGAUCCAGAAGGCGCGUGAU”, for which the “apparent Kd” value reads like this: under setting [1], 63.1 nM; under setting [2], 64.8 nM.
In the same order, the values of “AACUACCCGUCAGGAUAUCGCCGUAGGUCCUCGGGUCUCGCCGUCAUACAUGAGGAUCACCCAUGUGAGAAGGGACGGGUUUCA” are 20.9 nM and 136 nM.
In the same order, the values of “GACCUCACGGUCAGGAUAUCAGAACGUAAUGCGCAUGAGAAGGGACAUGAGGAUCACCCAUGUGGGCUCGUCGC” are 13.5 nM and 17 nM.
As to “UGGUCAUCAUCAGGAUAUUAACGUGGGCUACUUUAAGAAGGGAUAGUGGGAGAGGAUGUGAAACAUGAGGAUCACCCAUGUUGU”, the “apparent Kd” value reads like this: under setting [3], 15.7 nM; under setting [4], 12.3 nM.
With “GCGCAAAGAUUAUUAUGAAUAAACAUGAGGAUCACCCAUGUAUAGGAUAUCGACUCGAAUAGAGUCGAGAAGGAUACAUAGCGC”, the “apparent Kd” value is, setting by setting: under setting [1], 22.5 nM; under setting [2], 97.1 nM.
